Most compounds without a hit are left out; they make up all but 0.58% or so of the library.
Cneo AK release – causes C. neoformans cell lysis; lysis activity, % at 15 µM; adenylate kinase release luminescence, 4 h; normalised: neutral wells 0, clomiphene wells 100; AID 651654; 360,000 tested, 0.2% active;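 active = mean lysis activity across replicates of at least 80%, whatever share of replicates individually reach that level; inactive = mean lysis activity below 80%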
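Test system: log-phase Cryptococcus neoformans yeast cells. Input: 5 × 10^6 yeast cells/mL. Medium: fresh YPD growth medium. Doses: single dose. Incubation: static 4 h at 37 °C with compound, 1 h detection. Measured by: luminescent adenylate kinase detection reagent. Read-out: signal increase indicating cell lysis. Benchmarks: Clomiphene.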
PDI turbidity – blocks human protein disulfide isomerase activity | P07237 | PDI insulin aggregation turbidity, A650, 90 min | inhibition, % at 10 µM | 350,000 tested, 0.052% active;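 active = mean inhibition across replicates of 30% or more, whatever share of single replicates reach that level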
miR122 inh – inhibitors of miR-122 in Huh7 cells; activation (reporter increase), % at 12.5 µM; 340,000 tested, 0.3% active; Huh7 miR-122 Renilla luciferase sensor, 48 h; neutral wells = 0, positive control = 100;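 active = mean replicate activation score at least 90 and every replicate individually at or above 90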;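 note: higher luciferase means less miR-122 activity so hits act as miR-122 inhibitors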
ERp5 block – blocks human ERp5 reductase activity on insulin; AID 651711; ERp5 insulin aggregation, absorbance 650 nm, 90 min; Q15084; inhibition, % at 9.99 µM; 350,000 tested, 0.05% active;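 active = mean replicate inhibition above about 25%, with every replicate also reaching it, limit read from the data, passing the limit was not always enough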
Target sequence (Q15084 whole entry, looked up): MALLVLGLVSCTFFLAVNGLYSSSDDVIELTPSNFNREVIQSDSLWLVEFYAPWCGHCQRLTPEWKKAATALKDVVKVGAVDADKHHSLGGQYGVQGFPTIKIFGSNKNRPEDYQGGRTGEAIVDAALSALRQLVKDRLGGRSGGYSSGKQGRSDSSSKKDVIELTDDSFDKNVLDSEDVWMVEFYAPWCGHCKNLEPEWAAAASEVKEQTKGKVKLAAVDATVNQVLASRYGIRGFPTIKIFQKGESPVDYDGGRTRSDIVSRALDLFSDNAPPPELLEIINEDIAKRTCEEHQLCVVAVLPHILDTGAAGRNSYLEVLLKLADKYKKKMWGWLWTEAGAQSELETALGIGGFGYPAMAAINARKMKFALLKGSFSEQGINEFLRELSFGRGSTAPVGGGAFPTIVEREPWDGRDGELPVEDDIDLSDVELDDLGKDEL
PglD DTNB – blocks C. jejuni PglD acetyltransferase activity. purified PglD enzyme, DTNB colorimetric CoA detection. inhibition, % at 12.5 µM. 360,000 tested, 0.098% active. AID 602405; in the data active = inhibition above about 16%, passing the limit was not always enough
PvdQ acylase – P. aeruginosa PvdQ acylase inhibition. 340,000 tested, 0.063% active. inhibition, % at 10 µM. AID 488965. purified PvdQ acylase, fluorescence plate reader; in the data active = inhibition above about 30%, passing the limit was not always enough;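 note: 0% = vehicle neutral wells and 100% = reference inhibitor wells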
Active calls of the source: *; [ ] = remark or other dose.

Results for CN[C@H]1CCc2cc(OC)c(OC)c(OC)c2-c2ccc(N(C)CC(OC)OC)c(=O)cc21 ?
Cneo AK release: 1; PDI turbidity: 3; miR122 inh: 130*; ERp5 block: 7; PglD DTNB: 2; PvdQ acylase: -9

Results for Cc1noc(C)c1NC(=O)N(C)C[C@H]1Oc2ccc(N(C)C)cc2C(=O)N([C@H](C)CO)C[C@@H]1C ?
Cneo AK release: 102*; miR122 inh: 30[16.7 µM]; ERp5 block: -6; PglD DTNB: 3

What do the screens show for `CC(C)Cn1c(N)c(C(=O)COC(=O)c2ccc(O)cc2)c(=O)n(C)c1=O`?
PDI turbidity: 55*; ERp5 block: 0; PvdQ acylase: -13

What do the screens show for `Cc1ccccc1C(=O)Nc1sc(C)c(C)c1C(=O)c1ccccc1`?
Cneo AK release: -1; PDI turbidity: 0; miR122 inh: 24; PglD DTNB: -1; PvdQ acylase: -4

How did CCc1ccc(-c2cc(C)no2)cc1S(=O)(=O)NCc1ccccc1OC do in these assays?
Cneo AK release: 6; PDI turbidity: -4; miR122 inh: 109*; ERp5 block: -7; PglD DTNB: -5; PvdQ acylase: -6

What do the screens show for `CC(C)CC#Cc1ccc2c(c1)O[C@@H](CN(C)C(=O)C1CCC1)[C@@H](C)CN([C@@H](C)CO)S2(=O)=O`?
Cneo AK release: 3; miR122 inh: 18[16.7 µM]; ERp5 block: 3; PglD DTNB: 1

Results for CCC(C)c1ccc(NC(=S)N2CCN(c3ccccn3)CC2)cc1 (configuration not stated) ?
Cneo AK release: 105*; PDI turbidity: -3; ERp5 block: 9; PglD DTNB: 5; PvdQ acylase: -18

How did C[C@@H]1CN([C@H](C)CO)C(=O)c2cccc(NS(C)(=O)=O)c2O[C@@H]1CN(C)Cc1ccncc1 do in these assays?
Cneo AK release: 0; miR122 inh: 3[16.7 µM]; ERp5 block: 1; PglD DTNB: 0

Results for CC(C)NC(=O)Nc1ccc2c(c1)CC(=O)N([C@H](C)CO)C[C@H](C)[C@@H](CN(C)Cc1ccc(C(=O)Nc3ccccc3N)cc1)O2 ?
miR122 inh: 15[16.7 µM]; ERp5 block: 1

How did C[C@H]1CCCCO[C@H](CN(C)CC2CC2)[C@@H](C)CN([C@@H](C)CO)C(=O)c2cc(NC(=O)C3CCCCC3)ccc2O1 do in these assays?
Cneo AK release: 37; miR122 inh: 4[16.7 µM]; ERp5 block: 1; PglD DTNB: 8

How did CCS(=O)(=O)Nc1cccc(C2=NN(S(C)(=O)=O)C(c3cccs3)C2)c1 (configuration not stated) do in these assays?
Cneo AK release: 1; PDI turbidity: -3; miR122 inh: 3; ERp5 block: 4; PglD DTNB: -3; PvdQ acylase: -13

Results for CC(C)c1ccc(S(=O)(=O)Nc2ccc(-n3cnnn3)cc2)cc1 ?
Cneo AK release: -1; PDI turbidity: 5; miR122 inh: 103*; ERp5 block: -3; PglD DTNB: 4; PvdQ acylase: 0

Results for CCC(=O)Nc1ccc2c(c1)C(=O)N(C)[C@H]1CC[C@@H](CC(=O)NCC3CC3)O[C@H]1CO2 ?
Cneo AK release: -1; miR122 inh: 20[16.7 µM]; ERp5 block: 36*; PglD DTNB: 1

Results for Cc1ccc(S(=O)(=O)N(C)C[C@H]2OCCCC[C@@H](C)Oc3ccc(NS(=O)(=O)c4cn(C)cn4)cc3C(=O)N([C@H](C)CO)C[C@@H]2C)cc1 ?
Cneo AK release: 0; miR122 inh: -2[16.7 µM]; ERp5 block: -3; PglD DTNB: 1

What do the screens show for `CN1CCN(c2ccc([N+](=O)[O-])cc2C(=O)c2ccc(Br)cc2)CC1`?
Cneo AK release: 0; PDI turbidity: -5; miR122 inh: 3; PglD DTNB: 0; PvdQ acylase: -9

What do the screens show for `C[C@@H]1CN([C@H](C)CO)C(=O)c2cc(NC(=O)C3CCCCC3)ccc2O[C@H]1CN(C)Cc1ccncc1`?
Cneo AK release: 3; miR122 inh: -13[16.7 µM]; ERp5 block: -14; PglD DTNB: -1

What do the screens show for `Cc1ccccc1NC(=S)NC1CCCC1`?
Cneo AK release: 3; PDI turbidity: 1; miR122 inh: -2; ERp5 block: 1; PglD DTNB: -2; PvdQ acylase: -3

Results for C/C=C/c1ccc([C@H]2[C@@H](CO)N3C(=O)CN(C(=O)c4cnccn4)C[C@@H]23)cc1 ?
ERp5 block: 3

How did Cc1c(C(=O)Nc2ccccn2)oc2ccccc12 do in these assays?
Cneo AK release: -2; PDI turbidity: -7; miR122 inh: 95*; ERp5 block: 4; PglD DTNB: -2; PvdQ acylase: 0

How did N#CC(Sc1ccccn1)c1ccc(Cl)cc1 (configuration not stated) do in these assays?
PDI turbidity: -11; ERp5 block: -2; PvdQ acylase: 48*

What do the screens show for `COCC#Cc1cnc2c(c1)C(=O)N([C@@H](C)CO)C[C@H](C)[C@@H](CN(C)C(=O)CCN1CCCCC1)O2`?
Cneo AK release: -3; miR122 inh: -2[16.7 µM]; ERp5 block: -4; PglD DTNB: -3

How did COc1ccc(NS(=O)(=O)c2cc(NC(=O)C3CC3)ccc2N2CCOCC2)cc1 do in these assays?
Cneo AK release: 3; PDI turbidity: 9; miR122 inh: 87; ERp5 block: -8; PglD DTNB: 0; PvdQ acylase: -9

What do the screens show for `COc1ccccc1NC(=O)N[C@H]1CC[C@@H](CCn2cc(-c3ccccc3OC)nn2)O[C@@H]1CO`?
Cneo AK release: 99*; ERp5 block: 1; PglD DTNB: -2

What do the screens show for `C[C@@H]1O[C@@H](Oc2c(-c3cc(O)c(O)c(O)c3)oc3cc(O)cc(O)c3c2=O)[C@H](O)[C@H](O)[C@H]1O`?
Cneo AK release: 0; PDI turbidity: 47*; miR122 inh: -7; ERp5 block: 12; PglD DTNB: 2; PvdQ acylase: -12

How did Cc1ccc(NS(=O)(=O)c2cccc(C(=O)N(C)Cc3cccs3)c2)cc1 do in these assays?
Cneo AK release: 2; PDI turbidity: -4; miR122 inh: 100*; ERp5 block: 1; PglD DTNB: -4; PvdQ acylase: -5

Results for C[C@@H]1CN([C@@H](C)CO)C(=O)c2cc(NC(=O)CCC(F)(F)F)ccc2O[C@@H](C)CCCCO[C@H]1CN(C)S(=O)(=O)c1cccs1 ?
Cneo AK release: -2; miR122 inh: 11[16.7 µM]; ERp5 block: 5; PglD DTNB: 2

What do the screens show for `Cc1ccc(S(=O)(=O)NC(=NCc2ccccc2)c2ccc(F)cc2)cc1`?
Cneo AK release: 0; PDI turbidity: -3; miR122 inh: 116*; ERp5 block: 3; PglD DTNB: -1; PvdQ acylase: -7

How did O=S(=O)(c1ccccc1F)N1CC[C@H]2[C@H](CO)Nc3ccc(-c4ccccc4F)cc3[C@H]21 do in these assays?
Cneo AK release: -14; miR122 inh: 45[16.7 µM]; ERp5 block: 1; PglD DTNB: 4

How did COc1ccc(NC(=O)N(C)C[C@@H]2Oc3ccc(NS(=O)(=O)c4ccc(OC)cc4)cc3CC(=O)N([C@H](C)CO)C[C@@H]2C)cc1 do in these assays?
Cneo AK release: 3; miR122 inh: -9[16.7 µM]; ERp5 block: 1; PglD DTNB: -4

High-throughput results deposited in PubChem by Broad Institute.
